Assay outcomes (PubChem BioAssay)
Only some compounds are listed: those with a hit (about 2.6% of all), similar ones and a draw of the others.
SENP8 block-1: SENP8 (human) protease inhibition; Q96LD8; recombinant SENP8, Nedd8 substrate fluorescence; inhibition, % at 20 µM; 360,000 tested, 0.64% active; AID 602440; in the data active = inhibition mostly above about 40%, no sharp cut-off; inactive = mostly below about 27%
SENP1 inh: blocks the human SENP1 SUMO protease catalytic domain; inhibition, % at 10 µM; Q9P0U3; 360,000 tested, 0.21% active; AID 624204; recombinant SENP1 catalytic domain, CyPet-SUMO1-YPet FRET cleavage;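 active = inhibition at least 30% at 10 µM, raw YFP signal under a set limit, fluorescence ratio 0.5 to 1.5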;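 note: 0% = enzyme with DMSO and 100% = no enzyme wells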
Target sequence (Q9P0U3 419-644 limits assumed): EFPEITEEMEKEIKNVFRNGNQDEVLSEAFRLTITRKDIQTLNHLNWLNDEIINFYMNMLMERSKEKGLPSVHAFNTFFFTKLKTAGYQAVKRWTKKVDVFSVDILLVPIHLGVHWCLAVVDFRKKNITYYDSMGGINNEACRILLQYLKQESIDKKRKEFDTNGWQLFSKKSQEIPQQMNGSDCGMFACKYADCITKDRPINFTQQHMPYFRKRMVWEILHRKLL
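Test system: recombinant human SENP1 catalytic domain, His6-tagged / Medium: pH 8 Tris buffer with EDTA, NaCl, BME, BSA, NP40, catalase / Also added: SUMO1 FRET substrate flanked by Cypet and Ypet, 25 nM / Times: 50 min reaction at room temperature / Signal: FRET, CFP and YFP emission / Control set: no-enzyme low control and enzyme-plus-DMSO high control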
Platelet DG rel: modulates dense granule release in human platelets; 300,000 tested, 0.22% active; human platelet-rich plasma, SFLLRN dense granule ATP release, luminescence; inhibition, %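 (compounds screened at 7.5 µM in platelet-rich plasma)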;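 active = mean replicate score, as percent of positive control, at or above 50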
SENP7 block: inhibitors of human SENP7 protease; Q9BQF6; recombinant SENP7, Z-RLRGG-aminoluciferin luminescence, 40 min; inhibition, % at 5 µM; 330,000 tested, 1.5% active; AID 434973;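 active = inhibition above about 50% at the single test dose, limit read from the data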;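 note: plate controls were DMSO with enzyme for no effect and no enzyme buffer wells for full effect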
Target sequence (Q9BQF6 706-1050 limits assumed): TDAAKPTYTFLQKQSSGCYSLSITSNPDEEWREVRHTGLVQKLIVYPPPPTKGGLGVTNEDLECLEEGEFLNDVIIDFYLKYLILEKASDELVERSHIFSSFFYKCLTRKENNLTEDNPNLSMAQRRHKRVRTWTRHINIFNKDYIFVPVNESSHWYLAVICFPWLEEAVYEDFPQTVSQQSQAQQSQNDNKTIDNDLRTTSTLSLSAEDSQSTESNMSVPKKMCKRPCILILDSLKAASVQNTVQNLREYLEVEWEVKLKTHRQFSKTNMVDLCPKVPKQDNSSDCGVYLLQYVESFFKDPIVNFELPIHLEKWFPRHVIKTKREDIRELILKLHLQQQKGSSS
SENP6 block: SENP6 protease inhibition | Q9GZR1 | Recombinant SENP6 catalytic domain, aminoluciferin luminescence | inhibition, % at 10 µM | 330,000 tested, 1.8% active | AID 2599;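 active = inhibition above about 50% at the single tested dose, limit read from the data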;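 note: plate controls were DMSO wells with enzyme for no effect and DMSO wells lacking enzyme for full effect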
SENP8 block-2: blocks the human protease SENP8; 330,000 tested, 1.2% active; inhibition, % at 10 µM; purified SENP8, Z-RLRGG-aminoluciferin cleavage, luminescence; Q96LD8; in the data active = inhibition above about 50%
Numbers without * were called inactive; . = not tested or not shown.

SMILES | SENP8 block-1 | SENP1 inh | Platelet DG rel | SENP7 block | SENP6 block | SENP8 block-2
COc1ccc(NC(=O)c2nc3nc(C)cc(C(F)F)n3n2)cc1OC | 2 | 0 | 68* | 4 | 4 | -1
COc1ccc(C)cc1Nc1n[n+](-c2ccccc2)c(-c2cc([N+](=O)[O-])cc(OC)c2O)s1 | 12 | 43* | 6 | -4 | 0 | -11
O=C(O)c1cccc(NC2=C(n3nnc4ccccc43)C(=O)c3ccccc3C2=O)c1 | 69* | 1 | -2 | 24 | -8 | 38
O=C(c1cc(F)c(F)cc1Cl)N1CCN(c2ccc([N+](=O)[O-])c3ncccc23)CC1 | 14 | -2 | 18 | 5 | -1 | -4
N#CC(c1ccccc1)c1ccc([N+](=O)[O-])cc1 (centres undefined) | 1 | 1 | . | . | . | .
O=C(NC1CCCC1)C1c2ccccc2C(=O)N1CCCN1CCOCC1 (centres undefined) | 4 | -2 | -10 | 2 | 1 | 7
COc1ccc(-c2ccc(N3C(c4ccsc4)=Cc4ccc(F)cc4C3c3c[nH]c4ccccc34)cc2)cc1 (centres undefined) | -410 | -4 | . | . | . | .
O=C1/C(=C\c2ccc(O)cc2)SC(=S)N1c1cccnc1 | 22 | 81* | 2 | 14 | 38 | 5
NC(=O)c1ccsc1NC(=O)c1coc2ccccc2c1=O | 13 | 2 | 0 | 79* | 83* | 66*
CCC(C)c1c(O)nc(SCc2ccccc2)[nH]c1=O (centres undefined) | 8 | 2 | -2 | 3 | 1 | -4
O=C(Nc1ccc(F)cc1)c1cncs1 | 15 | 2 | -1 | -2 | 16 | 6
Cn1c2ccccc2c(=O)n2c(=O)c3ccccc3cc12 | . | . | 15 | 95* | 90* | 97*
O=C(Nc1ccc(NC(=O)c2cccs2)cn1)c1ccccc1 | 5 | 1 | -1 | 67* | 64* | 38
Cc1cc(/C=C2\C(=O)NN(c3ccccc3)C2=O)c(C)n1-c1ccccc1O | 53* | 3 | 9 | 34 | 8 | 19
Nc1ccc2c(c1)C(=O)C(=O)c1ccccc1-2 | 142* | 5 | -15 | 98* | 89* | 97*
CCN(CC)S(=O)(=O)c1ccc(N2CCCC2)c(NC(=O)c2ccccc2OC)c1 | 23 | -4 | 4 | 7 | -13 | -5
CCOC1OC2C(CO)OC(n3cnc4c(N)ncnc43)C2O1 (centres undefined) | 8 | -1 | 74* | 5 | -11 | 0
COc1cccc(/C=C2\SC(=S)N(CCCC(=O)N3CCCCC3)C2=O)c1 | 26* | 0 | 18 | -5 | 29 | 2
COc1ccc(-n2nc3c(N4CCC(C(=O)N5CCC(C)CC5)CC4)nnc(C)c3c2C)cc1 | -389 | 68* | -8 | 12 | -7 | -6
O=c1[nH]c(CCl)nc2cc(-c3ccc(F)cc3)sc12 | -2 | -2 | -18 | 47 | 89* | 79*
C=CCN=c1scc(-c2ccco2)n1/N=C/c1ccc(O)c(O)c1O | 51* | 4 | 11 | -5 | -10 | -8
CSc1ccc(NC(=O)Nc2ccccc2C(N)=O)cc1 | -72 | 2 | 28 | 95* | 97* | 92*
Cc1cccc(-c2cc3nc(C)cc(C)n3n2)c1 | -315 | 4 | 5 | 78* | -3 | 54*
O=C(O)c1cccc(NS(=O)(=O)c2ccc3nnn(O)c3c2)c1 | 19 | 3 | 6 | -6 | 14 | -7
O=C(NNC(=S)Nc1ccc(F)cc1F)c1ccco1 | -4 | 1 | -3 | 18 | 5 | 3
SMILES | SENP8 block-1 | SENP1 inh | Platelet DG rel | SENP7 block | SENP6 block | SENP8 block-2
O=C(O)c1ccc(N=Nc2c(O)[nH]c3ccccc23)cc1 | 16 | -25 | 133* | 100* | 99* | 97*
CCOC(=O)c1cnc2c(-c3cccc(Br)c3)cnn2c1C | 14 | 2 | -8 | 55* | 15 | 1
O=C(C1CCCN(c2ncnc3c2nc2n3CCCCC2)C1)N1CCCCC1 (centres undefined) | 3 | 2 | -4 | 2 | 9 | 2
Cc1cc(C)c[n+](-c2[nH]c(=O)sc2/C=N/NC([S-])=Nc2ccccc2)c1 | 33 | 33* | -1 | 0 | -6 | 3
CN1C(=O)/C(=C/c2cc(N=Nc3ccccc3)ccc2O)SC1=S | 39* | 7 | 4 | 17 | 22 | 21
O=S(=O)(c1ccc(OCC(O)CNC23CC4CC(CC(C4)C2)C3)c(Cl)c1)N1CCOCC1 (centres undefined) | 18 | -2 | -14 | -10 | -1 | -1
CC(=O)c1ccc(NC(=O)c2ccc(N3CCCC3=O)cc2)cc1 | 2 | -2 | . | -8 | -21 | 0
Cc1cc(C(=O)COC(=O)c2ccc[nH]c2=O)c(C)n1C1CC1 | 5 | 0 | -8 | -3 | -35 | -4
CO/N=C(/CNC(=O)c1cccc(Cl)c1)c1ccc(Cl)cc1 | 26 | 0 | 11 | -4 | -18 | -14
COC(=O)/C=c1/sc2nc3ccccc3n2c1=O | 40 | 0 | 8 | 3 | -17 | -20
CC1CN(C(=O)c2ccc(CNS(=O)(=O)c3cccc(C(F)(F)F)c3)cc2)CC(C)O1 (centres undefined) | 26 | 0 | 1 | 5 | -1 | -3
Cc1ccccc1Nc1nc(-c2sc(NC(=O)c3cccc(Cl)c3)nc2C)cs1 | . | . | 1 | 16 | 77* | 60*
CN(CC(=O)Nc1ccccc1Cl)C(=O)COC(=O)c1cccs1 | 4 | -1 | . | 4 | 0 | 3
COc1cc(SC)ccc1C(=O)Nc1nc2ccccc2[nH]1 | -278 | 3 | 96* | 101* | 97* | 96*
Cc1ccc(NC(=O)c2cc3ccccc3o2)cc1S(=O)(=O)N(C)C | 12 | 1 | . | . | . | .
COc1cc(/C=C2\CC(C(C)(C)C)C/C(=C\c3cc(OC)c(OC)c(OC)c3)C2=O)cc(OC)c1OC (centres undefined) | 21 | 37* | 5 | 2 | 1 | -1
Nc1ccn([C@@H]2O[C@H](CNCc3ccc(OCC(=O)Nc4nccs4)cc3)[C@@H](O)[C@H]2O)c(=O)n1 | 11 | 0 | . | . | . | .
COc1ccc2ccccc2c1C1CC(=O)N2CN(C)CSC2=C1C#N (centres undefined) | 42* | 2 | -5 | -1 | 14 | 4
c1csc(-c2nc3ccccc3s2)c1 | -447 | 0 | -1 | 80* | 86* | 78*
